Results as given in ChEMBL document CHEMBL4038284, “Synthesis of novel quinoline-based 4,5-dihydro-1H-pyrazoles as potential anticancer, antifungal, antibacterial and antiprotozoal agents” (Eur J Med Chem, 2017).
Converted amounts (≈) assume the structure as drawn.

Key:
Cryptococcus neoformans [1] = assay: Growth inhibition of Cryptococcus neoformans ATCC 32264 at 125 ug/ml incubated for 48 hrs under dark condition by broth microdilution method relative to control; assay type: functional; conditions: ATCC 32264, 48 h, read-out: GI
How it was run: (§1)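 CLSI M27-A3 broth microdilution in RPMI-1640, DMSO ≤1%. Inoculum 1-5 × 10^3 CFU/mL. Incubated 48 h at 30 °C, dark. % inhibition = 100 − (OD405 test − sterility control)/(OD405 growth control − sterility control), with growth and sterility control wells. Triplicate.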

Escherichia coli = assay: Antibacterial activity against Escherichia coli ATCC 25922 after 24 hrs by resazurin dye based microdilution assay; assay type: functional; conditions: ATCC 25922, 24 h
How it was run: (§2)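 MIC taken as the lowest concentration giving visible inhibition and/or by resazurin (1 mg/mL). Gentamicin was the control. Run in duplicate, repeated at least three times.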

Cryptococcus neoformans [2] = assay: Antifungal activity against Cryptococcus neoformans ATCC 32264 incubated for 48 hrs under dark condition by broth microdilution method; assay type: functional; conditions: ATCC 32264, 48 h
How it was run: (§3)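 CLSI M27-A3 broth microdilution in RPMI-1640, DMSO ≤1%, compounds at 250-0.98 µg/mL final. Inoculum 1-5 × 10^3 CFU/mL. Incubated 48 h at 30 °C in a moist dark chamber, read at OD405. MIC80 and MIC50 taken from % inhibition dose-response curves (mean ± SEM, triplicate). Amphotericin B was the positive control.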

Candida albicans [3] = assay: Growth inhibition of Candida albicans ATCC 10231 at 7.8 ug/ml incubated for 48 hrs under dark condition by broth microdilution method relative to control; assay type: functional; conditions: ATCC 10231, 48 h, read-out: GI; how it was run: as §1
Candida albicans [4] = assay: Growth inhibition of Candida albicans ATCC 10231 at 250 ug/ml incubated for 48 hrs under dark condition by broth microdilution method relative to control; assay type: functional; conditions: ATCC 10231, 48 h, read-out: GI; how it was run: as §1
Cryptococcus neoformans [5] = assay: Growth inhibition of Cryptococcus neoformans ATCC 32264 at 31.25 ug/ml incubated for 48 hrs under dark condition by broth microdilution method relative to control; assay type: functional; conditions: ATCC 32264, 48 h, read-out: GI; how it was run: as §1
Plasmodium falciparum = assay: Antiplasmodial activity against chloroquine-sensitive Plasmodium falciparum 3D7 assessed as reduction in parasitic LDH activity after 48 hrs by Malstat reagent based […] method; assay type: functional; conditions: 3D7, 48 h
How it was run: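 Unsynchronized P. falciparum 3D7 at 0.5% parasitemia and 1% hematocrit in RPMI with 3% Albumax II. Exposed to 100, 25, 6.25 and 1.56 µg/mL for 48 h at 37 °C under 90% N2/5% CO2/5% O2. After three freeze-thaw cycles, LDH measured with Malstat and NBT/PES, 1 h in the dark, read at 650 nm. IC50 by Probit; triplicate, ≥2 experiments.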

Cryptococcus neoformans [6] = assay: Growth inhibition of Cryptococcus neoformans ATCC 32264 at 3.4 ug/ml incubated for 48 hrs under dark condition by broth microdilution method relative to control; assay type: functional; conditions: ATCC 32264, 48 h, read-out: GI
Staphylococcus aureus [7] = assay: Antibacterial activity against vancomycin-intermediate Staphylococcus aureus after 24 hrs by resazurin dye based microdilution assay; assay type: functional; how it was run: as §2
Candida albicans [8] = assay: Growth inhibition of Candida albicans ATCC 10231 at 3.4 ug/ml incubated for 48 hrs under dark condition by broth microdilution method relative to control; assay type: functional; conditions: ATCC 10231, 48 h, read-out: GI
Candida albicans [9] = assay: Growth inhibition of Candida albicans ATCC 10231 at 125 ug/ml incubated for 48 hrs under dark condition by broth microdilution method relative to control; assay type: functional; conditions: ATCC 10231, 48 h, read-out: GI; how it was run: as §1
Candida albicans [10] = assay: Growth inhibition of Candida albicans ATCC 10231 at 31.25 ug/ml incubated for 48 hrs under dark condition by broth microdilution method relative to control; assay type: functional; conditions: ATCC 10231, 48 h, read-out: GI; how it was run: as §1
Cryptococcus neoformans [11] = assay: Growth inhibition of Cryptococcus neoformans ATCC 32264 at 15.62 ug/ml incubated for 48 hrs under dark condition by broth microdilution method relative to control; assay type: functional; conditions: ATCC 32264, 48 h, read-out: GI; how it was run: as §1
Candida albicans [12] = assay: Antifungal activity against Candida albicans ATCC 10231 incubated for 48 hrs under dark condition by broth microdilution method; assay type: functional; conditions: ATCC 10231, 48 h; how it was run: as §3
Cryptococcus neoformans [13] = assay: Growth inhibition of Cryptococcus neoformans ATCC 32264 at 7.8 ug/ml incubated for 48 hrs under dark condition by broth microdilution method relative to control; assay type: functional; conditions: ATCC 32264, 48 h, read-out: GI; how it was run: as §1
Candida albicans [14] = assay: Growth inhibition of Candida albicans ATCC 10231 at 15.62 ug/ml incubated for 48 hrs under dark condition by broth microdilution method relative to control; assay type: functional; conditions: ATCC 10231, 48 h, read-out: GI; how it was run: as §1
Trypanosoma cruzi = assay: Antitrypanosomal activity against Trypanosoma cruzi Tulahuen intracellular amastigote harboring LacZ infected in human U937 cells after 72 hrs by CPRG/Nonidet reagent based spectrophotometric method; assay type: functional, cell-based; conditions: U-937, 72 h
How it was run: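 U-937 cells at 2.5 × 10^5 cells/mL in RPMI-1640 with 10% serum and 0.1 µg/mL PMA were infected with β-galactosidase-transfected Tulahuen epimastigotes at 5 parasites per cell. Infected cells were exposed to 50, 12.5, 3.125 and 0.78 µg/mL for 72 h. CPRG (100 uM) and 0.1% Nonidet P-40 were added for 3 h, read at 570 nm. EC50 by Probit. Triplicate, at least two experiments; benznidazole as reference.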

Klebsiella pneumoniae [15] = assay: Antibacterial activity against ESBL positive Klebsiella pneumoniae ATCC 700603 after 24 hrs by resazurin dye based microdilution assay; assay type: functional; conditions: Klebsiella pneumoniae, 700603, 24 h; how it was run: as §2
Staphylococcus aureus [16] = assay: Antibacterial activity against methicillin-resistant Staphylococcus aureus ATCC 43300 after 24 hrs by resazurin dye based microdilution assay; assay type: functional; conditions: ATCC 43300, 24 h
How it was run: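 Broth microdilution in Mueller Hinton broth, inoculum 5 × 10^5 – 8 × 10^5. Compound stocks diluted in MHB with 5% DMSO and 0.1% Tween 80. Incubation 24 h at 35-37 °C. MIC is the lowest concentration with visible growth inhibition and/or by resazurin (1 mg/mL) read-out. Gentamicin as control. Run in duplicate, replicated at least three times.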

Cryptococcus neoformans [17] = assay: Growth inhibition of Cryptococcus neoformans ATCC 32264 at 250 ug/ml incubated for 48 hrs under dark condition by broth microdilution method relative to control; assay type: functional; conditions: ATCC 32264, 48 h, read-out: GI; how it was run: as §1
U-937 = assay: Cytotoxicity against human U937 cells after 72 hrs by MTT assay; assay type: cell-based; conditions: u-937, 72 h
How it was run: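 Exponentially growing U-937 at 1 × 10^5 cells/mL in RPMI-1640 with 10% FBS were exposed to 200, 50, 12.5 and 3.125 µg/mL for 72 h at 37 °C, 5% CO2. MTT for 3 h, stopped with isopropanol/SDS, formazan read at 570 nm, blank-corrected. LC50 by Probit from % viability against untreated cells. Triplicate, at least two independent experiments.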

Candida albicans [18] = assay: Growth inhibition of Candida albicans ATCC 10231 at 62.5 ug/ml incubated for 48 hrs under dark condition by broth microdilution method relative to control; assay type: functional; conditions: ATCC 10231, 48 h, read-out: GI; how it was run: as §1
Pseudomonas aeruginosa = assay: Antibacterial activity against Pseudomonas aeruginosa ATCC 27853 after 24 hrs by resazurin dye based microdilution assay; assay type: functional; conditions: ATCC 27853, 24 h; how it was run: as §2
Cryptococcus neoformans [19] = assay: Growth inhibition of Cryptococcus neoformans ATCC 32264 at 62.5 ug/ml incubated for 48 hrs under dark condition by broth microdilution method relative to control; assay type: functional; conditions: ATCC 32264, 48 h, read-out: GI; how it was run: as §1
Leishmania panamensis = assay: Antileshmanial activity against EpiR/GFP fused Leishmania panamensis MHOM/CO/87/UA140 intracellular amastigotes infected in human […] cells after 72 hrs by flow cytometric method; assay type: functional, cell-based; conditions: MHOM/CO/87/UA140, 72 h
How it was run: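 PMA-treated U-937 cells (3 × 10^5 cells/mL) infected with stationary-phase GFP L. panamensis promastigotes (15:1), 3 h at 34 °C, then washed. After 24 h, compounds added at 50, 12.5, 3.125 and 0.78 µg/mL for 72 h at 37 °C. EC50 by Probit; triplicate, two experiments.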

Staphylococcus aureus [20] = assay: Antibacterial activity against methicillin-sensitive Staphylococcus aureus ATCC 25923 after 24 hrs by resazurin dye based microdilution assay; assay type: functional; conditions: ATCC 25923, 24 h; how it was run: as §2
Klebsiella pneumoniae [21] = assay: Antibacterial activity against carbapenemase positive Klebsiella pneumoniae BAA 1705 after 24 hrs by resazurin dye based microdilution assay; assay type: functional; conditions: BAA 1705, 24 h; how it was run: as §2
Neisseria gonorrhoeae = assay: Antibacterial activity against beta lactamase positive Neisseria gonorrhoeae ATCC 31426 by oxidase test; assay type: functional
How it was run: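 Agar dilution MIC on GC agar with 1% isovitalex containing increasing compound concentrations. Plates inoculated with about 1×10^4 CFU (5 µL). MIC is the lowest concentration that inhibited growth, with growth confirmed by oxidase test. Run in duplicate, repeated at least three times.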

Row | SMILES | inhibition of growth at 125 µg/mL (Cryptococcus neoformans [1]) | MIC (Escherichia coli) | MIC50 (Cryptococcus neoformans [2]) | MIC80 (Cryptococcus neoformans [2]) | inhibition of growth at 7.8 µg/mL (Candida albicans [3]) | inhibition of growth at 250 µg/mL (Candida albicans [4]) | inhibition of growth at 31.25 µg/mL (Cryptococcus neoformans [5]) | EC50 (Plasmodium falciparum) | inhibition of growth at 3.4 µg/mL (Cryptococcus neoformans [6]) | MIC (Staphylococcus aureus [7]) | inhibition of growth at 3.4 µg/mL (Candida albicans [8]) | inhibition of growth at 125 µg/mL (Candida albicans [9]) | inhibition of growth at 31.25 µg/mL (Candida albicans [10]) | inhibition of growth at 15.62 µg/mL (Cryptococcus neoformans [11]) | MIC50 (Candida albicans [12]) | MIC80 (Candida albicans [12]) | inhibition of growth at 7.8 µg/mL (Cryptococcus neoformans [13]) | inhibition of growth at 15.62 µg/mL (Candida albicans [14]) | EC50 (Trypanosoma cruzi) | MIC (Klebsiella pneumoniae [15]) | also measured
1 | Clc1ccc2c(Nc3cccc(C4CC(c5ccc(Br)cc5)=NN4c4ccccc4)c3)ccnc2c1 (stereo not given) | 20.1% | > 1000 µg/mL | ≥ 250 µg/mL | ≥ 250 µg/mL | 4.31% | 44.9% | 11.8% | 5.54 µg/mL (≈ 10 µM) | 3.29% | > 1000 µg/mL | 3.09% | 26.3% | 9.65% | 7.94% | ≥ 250 µg/mL | ≥ 250 µg/mL | 7.67% | 8.46% | 6.67 µg/mL (≈ 12 µM) | > 1000 µg/mL | MIC (Staphylococcus aureus [16]): > 1000 µg/mL; inhibition of growth at 250 µg/mL (Cryptococcus neoformans [17]): 45.1%; LC50 (U-937): 9.2 µg/mL (≈ 16.6 µM); inhibition of growth at 62.5 µg/mL (Candida albicans [18]): 12.6%; MIC (Pseudomonas aeruginosa): > 1000 µg/mL; inhibition of growth at 62.5 µg/mL (Cryptococcus neoformans [19]): 20%; EC50 (Leishmania panamensis): 3.59 µg/mL (≈ 6.48 µM); MIC (Staphylococcus aureus [20]): > 1000 µg/mL; MIC (Klebsiella pneumoniae [21]): > 1000 µg/mL; MIC (Neisseria gonorrhoeae): > 1000 µg/mL
2 | Clc1ccc2c(Nc3cccc(C4CC(c5ccccc5)=NN4c4ccccc4)c3)ccnc2c1 (stereo not given) | 26.5% | > 1000 µg/mL | 250 µg/mL (≈ 526 µM) | ≥ 250 µg/mL | 5.03% | 53% | 20.4% | 13.4 µg/mL (≈ 28.1 µM) | 9.75% | > 1000 µg/mL | 3.1% | 32.4% | 11% | 18.4% | 250 µg/mL (≈ 526 µM) | ≥ 250 µg/mL | 13.6% | 8.69% | 39.2 µg/mL (≈ 82.5 µM) | > 1000 µg/mL | MIC (Staphylococcus aureus [16]): > 1000 µg/mL; inhibition of growth at 250 µg/mL (Cryptococcus neoformans [17]): 52.3%; LC50 (U-937): > 200 µg/mL; inhibition of growth at 62.5 µg/mL (Candida albicans [18]): 20.1%; MIC (Pseudomonas aeruginosa): > 1000 µg/mL; inhibition of growth at 62.5 µg/mL (Cryptococcus neoformans [19]): 20.5%; EC50 (Leishmania panamensis): 22.7 µg/mL (≈ 47.7 µM); MIC (Staphylococcus aureus [20]): > 1000 µg/mL; MIC (Klebsiella pneumoniae [21]): > 1000 µg/mL; MIC (Neisseria gonorrhoeae): > 1000 µg/mL
